Source: paper PMC3994405 (Clinical cancer research : an official journal of the …, 2014)
Read-outs that look alike come from different tables or passages of the source.

Test system: peptide-MHC reactive CD8 T cells in PBLs from healthy donors
Format: cell-based, human
Conditions: PBLs after enrichment and 2-3 weeks culture
Procedure, shortened: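 PBLs washed in PBS with 2% FBS and stained with 0.1ug of each PE-coupled peptide-MHC multimer, 1h at 4°C. Anti-PE microbeads were added for 15 min, then magnetic column capture. Enriched cells were expanded 2–3 weeks in X-vivo with 5% human serum, 100 U/ml IL-2, 15 ng/ml IL-15, autologous negative-fraction feeders and anti-CD3/CD28 beads. Cells were then analysed by two-colour combinatorial multimer staining on lymphocyte/single/live/CD8 gates.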

Question: For KMALHGLPR, which “Healthy Donors: number of times a response was detected/number of investigated HLA matched individuals” value (HLA-A3 restriction) is on record?
Answer: 1/14

Question: NLPAYSVARV was tested. Which “Healthy Donors: number of times a response was detected/number of investigated HLA matched individuals” value (HLA-A2 restriction) did it give?
Answer: 1/16

Question: How did the “Healthy Donors: number of times a response was detected/number of investigated HLA matched individuals” value (HLA-A3 restriction) turn out when TVLGRKMTPK was run?
Answer: 1/14

Question: For LPRYFNVTL, which “Healthy Donors: number of times a response was detected/number of investigated HLA matched individuals” value (HLA-B7 restriction) is on record?
Answer: 1/13

Question: VTLRKRWVK was tested. Which “Healthy Donors: number of times a response was detected/number of investigated HLA matched individuals” value (HLA-A11 restriction) did it give?
Answer: 1/7

Question: With SLFSNLMPK as the sequence, how does the “Healthy Donors: number of times a response was detected/number of investigated HLA matched individuals” value (HLA-A11 restriction) read?
Answer: 2/7A11
